According to ChEMBL document CHEMBL1125212, “Dual-action cephalosporins: cephalosporin 3'-quinolone carbamates” (J Med Chem, 1991):
In brackets after ≈: the same amount, converted by molar mass.

Key:
[1] = system: Pseudomonas aeruginosa; test: The compound was tested in vitro for minimum inhibitory concentration against Pseudomonas aeruginosa 18S/H; type: functional
Method in brief: (§1)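 Agar dilution on Mueller-Hinton agar using 2-fold serial dilutions, giving final 128 to 0.0156 μg/mL (extended to 0.000977 μg/mL where needed). Inoculum was overnight broth culture diluted 100-fold, about 3×10^4 CFU/spot, applied by replicator. MIC read after overnight incubation at 36 °C.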

[2] = system: Escherichia coli; test: Minimum inhibitory concentration required to inhibit the activity of Escherichia coli ATCC 25922; type: functional; method in brief: as §1
[3] = system: Citrobacter freundii; test: The compound was tested in vitro for minimum inhibitory concentration against Citrobacter Freundii BS-16; type: functional; method in brief: as §1
[4] = system: Staphylococcus aureus; test: The compound was tested in vitro for minimum inhibitory concentration against Staphylococcus aureus 753; type: functional; method in brief: as §1
[5] = system: Proteus mirabilis; test: The compound was tested in vitro for minimum inhibitory concentration against Proteus mirabilis 90; type: functional
Method in brief: (§2)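 Proteus MICs by agar dilution on Mueller-Hinton medium containing 3% agar. Serial 2-fold dilutions gave final 128 to 0.0156 μg/mL (further to 0.000977 μg/mL). Inoculum was overnight broth diluted 100-fold, about 3×10^4 CFU/spot. Plates read after overnight incubation at 36 °C.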

[6] = system: Escherichia coli; test: The compound was tested in vitro for minimum inhibitory concentration against Escherichia coli 257; type: functional; method in brief: as §1
[7] = system: Micrococcus luteus; test: The compound was tested in vitro for minimum inhibitory concentration against Micrococcus luteus ATCC 9341; type: functional; method in brief: as §1
[8] = system: Escherichia coli; test: The compound was tested in vitro for minimum inhibitory concentration against Escherichia coli TEM-1; type: functional; method in brief: as §1
[9] = system: Pseudomonas aeruginosa; test: The compound was tested in vitro for minimum inhibitory concentration against Pseudomonas aeruginosa 8780; type: functional; method in brief: as §1
[10] = system: Staphylococcus aureus; test: The compound was tested in vitro for minimum inhibitory concentration against Staphylococcus aureus smith; type: functional; method in brief: as §1
[11] = system: Staphylococcus aureus; test: The compound was tested in vitro for minimum inhibitory concentration against Staphylococcus aureus 67-0; type: functional; method in brief: as §1
[12] = system: Streptococcus pneumoniae; test: The compound was tested in vitro for minimum inhibitory concentration against Streptococcus pneumoniae 6301; type: functional
Method in brief: (§3)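 Streptococci tested by agar dilution on brain heart infusion agar with 20 units/mL bovine liver catalase. Final drug range 128 to 0.0156 μg/mL by 2-fold steps, extended to 0.000977 μg/mL when required. Inoculum about 3×10^4 CFU/spot from overnight broth diluted 100-fold. MIC after overnight incubation at 36 °C.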

[13] = system: Escherichia coli; test: Minimum inhibitory concentration required to inhibit the activity of Escherichia coli UB1005; type: functional; method in brief: as §1
[14] = system: Serratia marcescens; test: The compound was tested in vitro for minimum inhibitory concentration against Serratia marcescens 1071; type: functional; method in brief: as §1
[15] = system: Escherichia coli; test: The compound was tested in vitro for minimum inhibitory concentration against Escherichia coli ATCC 25922; type: functional; method in brief: as §1
[16] = system: Escherichia coli; test: Inhibitory activity on replicative DNA biosynthesis in Escherichia coli H560 (permeabilised cells); type: functional, organism-based
Method in brief: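 E. coli H560 cells permeabilized with toluene. ATP-dependent incorporation of [3H]thymidine into trichloroacetic acid-insoluble material was measured. IC50 taken as the concentration giving 50% inhibition.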

[17] = system: Enterobacter cloacae; test: The compound was tested in vitro for minimum inhibitory concentration against Enterobacter cloacae P99; type: functional
[18] = system: Enterococcus faecalis; test: The compound was tested in vitro for minimum inhibitory concentration against Enterococcus faecalis ATCC 29212; type: functional; method in brief: as §1
[19] = system: Streptococcus pyogenes; test: The compound was tested in vitro for minimum inhibitory concentration against Streptococcus pyogenes; type: functional; method in brief: as §3
[20] = system: Klebsiella pneumoniae; test: The compound was tested in vitro for minimum inhibitory concentration against Klebsiella pneumoniae A; type: functional; method in brief: as §1
[21] = system: Proteus vulgaris; test: The compound was tested in vitro for minimum inhibitory concentration against Proteus vulgaris 1028 BC; type: functional; method in brief: as §2
[22] = system: Escherichia coli; test: Minimum inhibitory concentration for inhibition of [14C]- Pen G binding to Escherichia coli UB1005; type: functional
Method in brief: (§4)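 Membranes from sonicated E. coli UB1005 were solubilized. Binding to penicillin-binding proteins was measured as inhibition of [14C]penicillin G binding.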

[23] = system: Escherichia coli; test: The compound was evaluated for the inhibition of [14C]- Pen G binding to Escherichia coli UB1005 penicillin-binding protein 2 66 kDa.; method in brief: as §4
[24] = system: Escherichia coli; test: The compound was evaluated for the inhibition of [14C]- Pen G binding to Escherichia coli UB1005 penicillin-binding protein 3 60 kDa.; method in brief: as §4
[25] = system: Escherichia coli; test: The compound was evaluated for the inhibition of [14C]- Pen G binding to Escherichia coli UB1005 penicillin-binding protein 1b 90 kDa.; method in brief: as §4
[26] = system: Escherichia coli; test: The compound was evaluated for the inhibition of [14C]- Pen G binding to Escherichia coli UB1005 penicillin-binding protein 1a 90 kDa.; method in brief: as §4

Row | Structure (SMILES) | MIC [1] | MIC [2] | MIC [4] | MIC [5] | MIC [6] | MIC [7] | MIC [8] | MIC [9] | MIC [10] | MIC [11] | MIC [12] | MIC [13] | MIC [14] | MIC [15] | IC50 [16] | MIC [17] | MIC [18] | MIC [19] | MIC [20] | MIC [21] | further results
1 | O=CN[C@@H]1C(=O)N2C(C(=O)O)=C(COC(=O)N3CCN(c4cc5c(cc4F)c(=O)c(C(=O)O)cn5C4CC4)CC3)CS[C@H]12 | 1 µg/mL (≈ 1.62 µM) | 0.06 µg/mL (≈ 0.0975 µM) | 1 µg/mL (≈ 1.62 µM) | 1 µg/mL (≈ 1.62 µM) | 0.063 µg/mL (≈ 0.102 µM) | 0.5 µg/mL (≈ 0.812 µM) | 0.063 µg/mL (≈ 0.102 µM) | 2 µg/mL (≈ 3.25 µM) | 0.5 µg/mL (≈ 0.812 µM) | 4 µg/mL (≈ 6.5 µM) | 0.063 µg/mL (≈ 0.102 µM) | 2 µg/mL (≈ 3.25 µM) | 0.125 µg/mL (≈ 0.203 µM) | 0.063 µg/mL (≈ 0.102 µM) | 0.5 µg/mL (≈ 0.812 µM) | 0.031 µg/mL (≈ 0.0504 µM) | 4 µg/mL (≈ 6.5 µM) | 0.125 µg/mL (≈ 0.203 µM) | 0.25 µg/mL (≈ 0.406 µM) | 0.063 µg/mL (≈ 0.102 µM) | MIC [22]: 2 µg/mL (≈ 3.25 µM); Inhibitory concentration [23]: > 100 µg/mL; Inhibitory concentration [24]: 100 µg/mL; Inhibitory concentration [25]: > 100 µg/mL; Inhibitory concentration [26]: > 100 µg/mL
2 | CCN1CCN(C(=O)NC(C(=O)N[C@@H]2C(=O)N3C(C(=O)O)=C(COC(=O)N4CCN(c5cc6c(cc5F)c(=O)c(C(=O)O)cn6C5CC5)CC4)CS[C@H]23)c2ccccc2)C(=O)C1=O (stereo partly drawn) | 1 µg/mL (≈ 1.13 µM) | 0.06 µg/mL (≈ 0.0675 µM) | 1 µg/mL (≈ 1.13 µM) | 1 µg/mL (≈ 1.13 µM) | 0.063 µg/mL (≈ 0.0709 µM) | 0.125 µg/mL (≈ 0.141 µM) | 0.063 µg/mL (≈ 0.0709 µM) | 2 µg/mL (≈ 2.25 µM) | 0.5 µg/mL (≈ 0.563 µM) | 4 µg/mL (≈ 4.5 µM) | 0.031 µg/mL (≈ 0.0349 µM) | 1 µg/mL (≈ 1.13 µM) | 0.125 µg/mL (≈ 0.141 µM) | 0.063 µg/mL (≈ 0.0709 µM) | 9 µg/mL (≈ 10.1 µM) | 0.031 µg/mL (≈ 0.0349 µM) | 4 µg/mL (≈ 4.5 µM) | 0.063 µg/mL (≈ 0.0709 µM) | 0.125 µg/mL (≈ 0.141 µM) | 0.063 µg/mL (≈ 0.0709 µM) | MIC [3]: 0.063 µg/mL (≈ 0.0709 µM); MIC [22]: 1 µg/mL (≈ 1.13 µM); Inhibitory concentration [23]: > 100 µg/mL; Inhibitory concentration [24]: 0.5 µg/mL; Inhibitory concentration [25]: 10 µg/mL; Inhibitory concentration [26]: 10 µg/mL
3 | NC(=O)CO/N=C(\C(=O)N[C@@H]1C(=O)N2C(C(=O)O)=C(COC(=O)N3CCN(c4cc5c(cc4F)c(=O)c(C(=O)O)cn5C4CC4)CC3)CS[C@H]12)c1csc(N)n1 | 1 µg/mL (≈ 1.23 µM) | 0.06 µg/mL (≈ 0.0737 µM) | 2 µg/mL (≈ 2.46 µM) | 0.5 µg/mL (≈ 0.614 µM) | 0.063 µg/mL (≈ 0.0774 µM) | 0.063 µg/mL (≈ 0.0774 µM) | 0.063 µg/mL (≈ 0.0774 µM) | 2 µg/mL (≈ 2.46 µM) | 1 µg/mL (≈ 1.23 µM) | 4 µg/mL (≈ 4.92 µM) | 0.031 µg/mL (≈ 0.0381 µM) | 1 µg/mL (≈ 1.23 µM) | 0.125 µg/mL (≈ 0.154 µM) | 0.063 µg/mL (≈ 0.0774 µM) | 1.2 µg/mL (≈ 1.47 µM) | 0.063 µg/mL (≈ 0.0774 µM) | 0.5 µg/mL (≈ 0.614 µM) | 0.031 µg/mL (≈ 0.0381 µM) | 0.125 µg/mL (≈ 0.154 µM) | 0.063 µg/mL (≈ 0.0774 µM) | MIC [22]: 1 µg/mL (≈ 1.23 µM); Inhibitory concentration [23]: 100 µg/mL; Inhibitory concentration [24]: < 0.1 µg/mL; Inhibitory concentration [25]: 10 µg/mL; Inhibitory concentration [26]: 2 µg/mL

These reach a lower MIC [1]. Values come first.

Row | MIC [1] | MIC [2] | MIC [4] | MIC [5] | MIC [6] | MIC [7] | MIC [8] | MIC [9] | MIC [10] | MIC [11] | MIC [12] | MIC [13] | MIC [14] | MIC [15] | IC50 [16] | MIC [17] | MIC [18] | MIC [19] | MIC [20] | MIC [21] | Structure (SMILES) | further results
4 | 0.5 µg/mL (≈ 0.693 µM) | 0.03 µg/mL (≈ 0.0416 µM) | 0.5 µg/mL (≈ 0.693 µM) | 0.25 µg/mL (≈ 0.346 µM) | 0.031 µg/mL (≈ 0.043 µM) | 0.031 µg/mL (≈ 0.043 µM) | 0.031 µg/mL (≈ 0.043 µM) | 1 µg/mL (≈ 1.39 µM) | 0.25 µg/mL (≈ 0.346 µM) | 2 µg/mL (≈ 2.77 µM) | 0.031 µg/mL (≈ 0.043 µM) | 1 µg/mL (≈ 1.39 µM) | 0.125 µg/mL (≈ 0.173 µM) | 0.031 µg/mL (≈ 0.043 µM) | 4 µg/mL (≈ 5.54 µM) | < 0.016 µg/mL | 4 µg/mL (≈ 5.54 µM) | < 0.016 µg/mL | 0.063 µg/mL (≈ 0.0873 µM) | 0.063 µg/mL (≈ 0.0873 µM) | O=C(O)C1=C(COC(=O)N2CCN(c3cc4c(cc3F)c(=O)c(C(=O)O)cn4C3CC3)CC2)CS[C@@H]2[C@H](NC(=O)C(O)c3ccccc3)C(=O)N12 (stereo partly drawn) | MIC [3]: 0.031 µg/mL (≈ 0.043 µM)
5 | 0.5 µg/mL (≈ 0.693 µM) | 0.06 µg/mL (≈ 0.0831 µM) | 4 µg/mL (≈ 5.54 µM) | 0.125 µg/mL (≈ 0.173 µM) | 0.063 µg/mL (≈ 0.0873 µM) | 0.031 µg/mL (≈ 0.043 µM) | 0.063 µg/mL (≈ 0.0873 µM) | 1 µg/mL (≈ 1.39 µM) | 0.25 µg/mL (≈ 0.346 µM) | 4 µg/mL (≈ 5.54 µM) | 0.031 µg/mL (≈ 0.043 µM) | 2 µg/mL (≈ 2.77 µM) | 0.25 µg/mL (≈ 0.346 µM) | 0.063 µg/mL (≈ 0.0873 µM) | 4.2 µg/mL (≈ 5.82 µM) | 0.031 µg/mL (≈ 0.043 µM) | 4 µg/mL (≈ 5.54 µM) | 0.031 µg/mL (≈ 0.043 µM) | 0.25 µg/mL (≈ 0.346 µM) | 0.125 µg/mL (≈ 0.173 µM) | O=C(COc1ccccc1)N[C@@H]1C(=O)N2C(C(=O)O)=C(COC(=O)N3CCN(c4cc5c(cc4F)c(=O)c(C(=O)O)cn5C4CC4)CC3)CS[C@H]12 | MIC [3]: 0.063 µg/mL (≈ 0.0873 µM); MIC [22]: 2 µg/mL (≈ 2.77 µM); Inhibitory concentration [23]: > 100 µg/mL; Inhibitory concentration [24]: > 100 µg/mL; Inhibitory concentration [25]: > 100 µg/mL; Inhibitory concentration [26]: > 100 µg/mL
